Our source for the IC50 and Activity values is ChEMBL document CHEMBL1137261, “Structural insights into the ATP binding pocket of the anaplastic lymphoma kinase by site-directed mutagenesis, inhibitor binding analysis, and homology modeling” (J Med Chem, 2006).

Assay [1] has as its system BaF3. The assay is described as follows: Antiproliferative activity against murine BaF3 cells expressing NPM/ALK L256T mutant by [3H]thymidine uptake assay. It is filed as functional, cell-based. Particulars: Mus musculus. A digest of the protocol: (§1)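 IL-3-independent BaF3 clones stably transfected (electroporation, G418 selection) with human NPM/ALK, WT or L256T; RPMI 1640 + 10% FBS, 37 °C, 5% CO2. Seeded 10^4/well, exposed to inhibitor (0-4 µM range in figure) or vehicle for 8-48 h; 3[H]-thymidine uptake.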

In assay [2] the test system is BaF3. The assay is described as follows: Antiproliferative activity against murine BaF3 cells expressing wild type NPM/ALK by [3H]thymidine uptake assay. It is filed as functional, cell-based. Particulars: Mus musculus. A digest of the protocol: as §1
The subject of assay [3] is BaF3. The assay is described as follows: Induction of cell death of murine BaF3 cells expressing NPM/ALK L256T mutant by trypan blue exclusion assay. It is filed as functional, cell-based. Particulars: Mus musculus.
The target of assay [4] is T1, NPM/ALK (Nucleophosmin/ALK tyrosine kinase receptor) (Homo sapiens, UniProt P06748+Q9UM73, L256T). The experiment in a line: Inhibition of NPM/ALK L256T mutant kinase activity in BaF3 cells by radioenzymatic assay. Format: cell-based.
Assay [5] deals with T2, NPM/ALK (Nucleophosmin/ALK tyrosine kinase receptor) (Homo sapiens, UniProt Q9UM73). The experiment in a line: Inhibition of wild type NPM/ALK autophosphorylation activity in BaF3 cells by antiphosphotyrosine immunoblotting assay. Format: cell-based. (In general: In western blotting, separated proteins are transferred to a membrane and probed.)
For assay [6], the target named is T2, NPM/ALK (Nucleophosmin/ALK tyrosine kinase receptor). The experiment in a line: Inhibition of wild type NPM/ALK kinase activity in BaF3 cells by radioenzymatic assay. It is filed as cell-based.
The target in assay [7] is T1, NPM/ALK (Nucleophosmin/ALK tyrosine kinase receptor). The assay is described as follows: Inhibition of NPM/ALK L256T mutant autophosphorylation activity in BaF3 cells by antiphosphotyrosine immunoblotting assay. Format: cell-based.

Activity calls are given as the source filed them. No cut-off for these calls is given here.

Broadly, the IC50 is the concentration needed to halve the response being measured. A high value points to weaker potency in that assay.

T2 sequence (Q9UM73 whole entry): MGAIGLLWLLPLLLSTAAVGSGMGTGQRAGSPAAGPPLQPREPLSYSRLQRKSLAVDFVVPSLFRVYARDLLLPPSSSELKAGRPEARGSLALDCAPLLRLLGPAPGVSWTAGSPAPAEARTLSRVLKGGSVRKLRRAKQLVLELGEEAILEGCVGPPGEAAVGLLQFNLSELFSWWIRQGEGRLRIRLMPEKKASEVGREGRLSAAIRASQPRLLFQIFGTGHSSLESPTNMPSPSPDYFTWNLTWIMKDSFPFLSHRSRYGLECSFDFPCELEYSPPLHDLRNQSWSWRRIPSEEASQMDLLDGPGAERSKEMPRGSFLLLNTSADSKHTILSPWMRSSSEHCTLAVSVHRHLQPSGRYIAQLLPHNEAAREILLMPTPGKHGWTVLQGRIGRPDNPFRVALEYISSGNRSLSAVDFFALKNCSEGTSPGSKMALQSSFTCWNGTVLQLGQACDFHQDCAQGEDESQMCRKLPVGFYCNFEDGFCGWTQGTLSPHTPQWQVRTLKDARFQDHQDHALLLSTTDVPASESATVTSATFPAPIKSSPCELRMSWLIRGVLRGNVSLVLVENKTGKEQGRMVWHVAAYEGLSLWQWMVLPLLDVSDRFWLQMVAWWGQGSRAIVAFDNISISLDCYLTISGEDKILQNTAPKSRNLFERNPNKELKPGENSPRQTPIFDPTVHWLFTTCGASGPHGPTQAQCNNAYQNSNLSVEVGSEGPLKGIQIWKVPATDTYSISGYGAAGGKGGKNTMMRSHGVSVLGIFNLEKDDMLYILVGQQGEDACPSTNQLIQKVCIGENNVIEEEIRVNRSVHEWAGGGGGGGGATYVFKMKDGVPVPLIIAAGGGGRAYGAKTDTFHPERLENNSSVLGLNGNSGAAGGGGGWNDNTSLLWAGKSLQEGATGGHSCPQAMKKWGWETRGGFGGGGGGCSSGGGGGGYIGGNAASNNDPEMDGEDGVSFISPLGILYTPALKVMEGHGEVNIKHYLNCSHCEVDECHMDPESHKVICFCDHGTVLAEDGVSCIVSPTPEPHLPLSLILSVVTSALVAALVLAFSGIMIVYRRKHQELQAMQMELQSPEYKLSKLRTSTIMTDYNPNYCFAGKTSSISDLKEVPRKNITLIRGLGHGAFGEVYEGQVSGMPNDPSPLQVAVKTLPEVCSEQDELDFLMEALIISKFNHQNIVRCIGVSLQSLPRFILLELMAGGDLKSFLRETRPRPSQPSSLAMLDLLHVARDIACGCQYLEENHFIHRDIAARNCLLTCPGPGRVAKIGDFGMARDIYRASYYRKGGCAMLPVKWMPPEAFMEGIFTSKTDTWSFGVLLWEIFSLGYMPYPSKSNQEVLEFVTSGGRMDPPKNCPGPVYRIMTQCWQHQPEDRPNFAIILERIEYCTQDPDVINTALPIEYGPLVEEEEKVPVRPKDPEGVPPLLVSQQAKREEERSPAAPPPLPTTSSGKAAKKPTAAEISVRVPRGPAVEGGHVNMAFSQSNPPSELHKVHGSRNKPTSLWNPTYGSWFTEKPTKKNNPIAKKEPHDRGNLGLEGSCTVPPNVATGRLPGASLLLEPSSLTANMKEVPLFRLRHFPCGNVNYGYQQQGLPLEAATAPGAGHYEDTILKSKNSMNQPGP
T2 sequence (P06748 whole entry, further chain): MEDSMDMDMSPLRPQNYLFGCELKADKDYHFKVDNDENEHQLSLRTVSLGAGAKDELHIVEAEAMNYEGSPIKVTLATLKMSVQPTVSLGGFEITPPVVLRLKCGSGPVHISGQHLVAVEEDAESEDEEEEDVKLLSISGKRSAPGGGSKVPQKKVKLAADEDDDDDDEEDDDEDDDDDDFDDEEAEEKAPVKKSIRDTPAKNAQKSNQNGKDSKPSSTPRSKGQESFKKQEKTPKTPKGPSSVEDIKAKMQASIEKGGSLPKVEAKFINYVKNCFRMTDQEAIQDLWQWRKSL
T1 sequence (P06748 whole entry, stated change not applied): as the sequence (P06748 whole entry, further chain) above
T1 sequence (Q9UM73 19-1620 L256T limits assumed, stated change not applied): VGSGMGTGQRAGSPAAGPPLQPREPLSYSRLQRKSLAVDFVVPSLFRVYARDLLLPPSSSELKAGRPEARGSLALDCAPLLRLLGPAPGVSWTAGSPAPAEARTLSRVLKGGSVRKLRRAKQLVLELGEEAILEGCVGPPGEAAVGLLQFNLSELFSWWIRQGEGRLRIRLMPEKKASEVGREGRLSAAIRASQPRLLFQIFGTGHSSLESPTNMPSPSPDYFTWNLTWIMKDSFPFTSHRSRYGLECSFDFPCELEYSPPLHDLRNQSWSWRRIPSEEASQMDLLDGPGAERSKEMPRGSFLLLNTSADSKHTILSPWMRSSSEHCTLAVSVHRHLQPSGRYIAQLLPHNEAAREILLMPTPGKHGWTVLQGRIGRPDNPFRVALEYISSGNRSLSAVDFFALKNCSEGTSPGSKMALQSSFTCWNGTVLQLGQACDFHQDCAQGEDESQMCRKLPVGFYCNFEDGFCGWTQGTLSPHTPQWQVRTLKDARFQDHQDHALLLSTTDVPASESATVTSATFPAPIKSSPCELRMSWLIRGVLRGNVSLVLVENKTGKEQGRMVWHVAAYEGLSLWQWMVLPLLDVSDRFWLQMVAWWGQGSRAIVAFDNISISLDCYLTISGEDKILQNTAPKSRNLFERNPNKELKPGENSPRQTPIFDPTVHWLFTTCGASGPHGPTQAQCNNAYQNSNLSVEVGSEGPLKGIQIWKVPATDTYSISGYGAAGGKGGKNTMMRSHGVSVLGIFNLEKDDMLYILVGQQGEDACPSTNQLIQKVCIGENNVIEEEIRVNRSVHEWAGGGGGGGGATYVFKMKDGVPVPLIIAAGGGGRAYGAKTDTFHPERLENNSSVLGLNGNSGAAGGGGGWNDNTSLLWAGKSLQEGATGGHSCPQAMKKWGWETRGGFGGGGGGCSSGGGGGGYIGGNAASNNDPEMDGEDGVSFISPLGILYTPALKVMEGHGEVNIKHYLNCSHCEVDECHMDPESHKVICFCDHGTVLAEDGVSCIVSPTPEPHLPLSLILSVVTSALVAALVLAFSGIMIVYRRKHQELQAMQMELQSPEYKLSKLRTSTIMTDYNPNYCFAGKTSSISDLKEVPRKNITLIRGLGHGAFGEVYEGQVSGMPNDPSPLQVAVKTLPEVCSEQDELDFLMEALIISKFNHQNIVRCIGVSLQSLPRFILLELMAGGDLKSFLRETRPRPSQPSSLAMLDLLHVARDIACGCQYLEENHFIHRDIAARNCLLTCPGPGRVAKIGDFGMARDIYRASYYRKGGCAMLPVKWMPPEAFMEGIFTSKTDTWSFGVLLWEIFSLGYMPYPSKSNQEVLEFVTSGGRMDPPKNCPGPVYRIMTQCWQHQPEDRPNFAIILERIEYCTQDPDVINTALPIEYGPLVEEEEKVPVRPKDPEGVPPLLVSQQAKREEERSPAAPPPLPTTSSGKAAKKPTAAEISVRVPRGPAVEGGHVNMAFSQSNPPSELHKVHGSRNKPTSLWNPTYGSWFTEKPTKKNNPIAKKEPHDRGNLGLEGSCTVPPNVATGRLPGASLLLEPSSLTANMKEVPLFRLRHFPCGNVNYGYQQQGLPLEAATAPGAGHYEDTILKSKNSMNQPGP

Take `CSc1cccc(Nc2ncc3cc(-c4c(Cl)cccc4Cl)c(=O)n(C)c3n2)c1`: the values for the IC50 in assay [1] and in assay [2] were 1.8 µM and 2 µM, respectively. Moreover, the outcome in assay [3] was Active.
For the molecule `COc1cc(Nc2c(C#N)cnc3cc(OCCCN4CCN(C)CC4)c(OC)cc23)c(Cl)cc1Cl` [BOSUTINIB], the IC50 in assay [1] is 0.2 µM; in assay [4], 0.15 µM; in assay [5] it was more than 20 µM; in assay [2], 1 µM; in assay [6], more than 10 µM; in assay [7], 0.2 µM. The result in assay [3] was Active.
With `Cc1ccc(NC(=O)c2ccc(CN3CCN(C)CC3)cc2)cc1Nc1nccc(-c2cccnc2)n1` [IMATINIB], the IC50 in assay [1] came out at 9.1 µM; in assay [2], 7.1 µM.
